Here are results for 14 compounds from PubChem BioAssay.

The nature of test [1]: reducers of endogenous Her2 protein level, primary screen, SKBR3 breast tumor cells, AlphaScreen, ATP viability (AID 461;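 active means Her2 level under about 52% in both replicate screens, with viability over 70% of control, limit read from the data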;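 on Her2 level: lower value means less Her2 protein in the cells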;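 on viability: percent of carrier control wells set as 100% viability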). Particulars: 18-24 h, measured here: SKBR3 viability, ATP luminescence, at 10 µM.
The target in test [2] is Receptor tyrosine-protein kinase erbB-2 (Homo sapiens) (UniProt P04626). The description is as above. Conditions: 18-24 h, at 10 µM, stronger effect = lower value.
Chain of Receptor tyrosine-protein kinase erbB-2 (Homo sapiens) (P04626 whole entry, looked up): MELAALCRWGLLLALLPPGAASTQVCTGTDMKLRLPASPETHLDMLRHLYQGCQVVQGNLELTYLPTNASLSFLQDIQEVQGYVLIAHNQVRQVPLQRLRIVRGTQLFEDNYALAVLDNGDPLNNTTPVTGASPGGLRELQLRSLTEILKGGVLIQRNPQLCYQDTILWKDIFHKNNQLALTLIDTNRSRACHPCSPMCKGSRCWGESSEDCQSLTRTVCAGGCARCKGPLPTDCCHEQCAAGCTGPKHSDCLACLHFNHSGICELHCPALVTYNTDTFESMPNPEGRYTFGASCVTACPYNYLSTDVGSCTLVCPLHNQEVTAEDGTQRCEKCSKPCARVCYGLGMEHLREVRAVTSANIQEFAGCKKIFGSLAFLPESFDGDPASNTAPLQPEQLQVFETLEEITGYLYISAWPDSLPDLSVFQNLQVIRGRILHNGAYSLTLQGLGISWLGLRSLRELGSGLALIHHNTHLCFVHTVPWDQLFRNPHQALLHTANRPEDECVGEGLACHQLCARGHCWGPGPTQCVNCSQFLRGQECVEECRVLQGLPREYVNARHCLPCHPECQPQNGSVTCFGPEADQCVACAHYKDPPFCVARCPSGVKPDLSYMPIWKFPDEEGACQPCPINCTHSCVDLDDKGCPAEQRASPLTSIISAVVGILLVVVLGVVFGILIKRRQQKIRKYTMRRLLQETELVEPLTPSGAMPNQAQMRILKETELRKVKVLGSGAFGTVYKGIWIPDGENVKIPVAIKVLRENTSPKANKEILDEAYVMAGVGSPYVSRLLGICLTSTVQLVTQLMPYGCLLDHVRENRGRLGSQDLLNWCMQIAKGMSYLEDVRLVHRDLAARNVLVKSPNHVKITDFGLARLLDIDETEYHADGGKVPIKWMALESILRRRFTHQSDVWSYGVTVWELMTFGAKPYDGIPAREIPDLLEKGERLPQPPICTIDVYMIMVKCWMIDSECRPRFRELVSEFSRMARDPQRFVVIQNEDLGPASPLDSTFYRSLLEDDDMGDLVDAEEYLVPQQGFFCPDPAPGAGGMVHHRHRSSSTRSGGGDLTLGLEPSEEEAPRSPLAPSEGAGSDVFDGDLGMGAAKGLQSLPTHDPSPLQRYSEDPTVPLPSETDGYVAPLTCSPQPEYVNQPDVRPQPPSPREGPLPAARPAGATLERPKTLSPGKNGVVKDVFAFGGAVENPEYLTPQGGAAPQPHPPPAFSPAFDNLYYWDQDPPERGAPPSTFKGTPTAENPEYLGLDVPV
The nature of test [3]: SK-BR-3 cell growth inhibitors, pilot screen, 24 h, human (AID 572;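 active means viability at or below 10% of carrier control in both of two separate runs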;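 further: compound exposure lasted between 18 and 24 h rather than exactly 24 h; 100% = carrier-treated control wells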). Conditions: SK-BR-3 viability, CellTiter-Glo luminescence, at 10 µM, stronger effect = lower value.
The nature of test [4]: HUVEC growth inhibition – cell-based, human, primary screen (AID 575;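 active means viability at or below 30% in both replicate assays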;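 further: 100% = median of untreated cell wells with 0.1% DMSO on each plate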). Particulars: HUVEC proliferation, CellTiter-Glo luminescence, 72 h; at 10 µM; stronger effect = lower value. In short, it runs like this: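 System: primary human umbilical vein endothelial cells; Quantity: 1250 endothelial cells in each well; Buffer or medium: supplemented EBM, 2% fetal bovine serum; Doses: one dose, 10 µM final, 0.1% DMSO; Incubation: 72 h compound incubation; Technique: ATP-based CellTiter-Glo luminescent read; Evaluation: percent of median DMSO-control luminescence; Controls: vehicle and MePR control wells.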
(In general: Cellular ATP, detected with luciferase, serves as a proxy for viable cell number.)

The nature of test [5]: growth inhibitors of H69AR lung tumor, primary screen, human, duplicate replicates (AID 580;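 active means viability at or under a set limit in both replicates, limit being median viability minus 3 SD, cut at about 48% in these data, passing the limit was not always enough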;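 further: 100% = mean luminescence of untreated wells and 0% = no signal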). Particulars: H69AR lung tumor cells viability, ATP luminescence, 72 h; at 10 µM; stronger effect = lower value.
Test [6] can be described thus: reversal of MRP1-mediated doxorubicin resistance, pilot screen, H69AR cells, doxorubicin co-treatment (AID 601;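 active means viability loss from added drug above about 55%, and viability with drug at most 40%, in both replicates, limit read from the data, passing the limit was not always enough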). Conditions: CellTiter-Glo, 72 h, at 10 µM; for differential viability (reversal): stronger effect = higher value.
The nature of test [7]: 384-well plate pilot, post-Golgi transport modulator project, inhibition of yeast transport mutant growth (AID 636; in the data active means inhibition above about 31%). Particulars: absorbance 615 nm, about 18 h, stronger effect = higher value.
The nature of test [8]: growth suppression of yeast trafficking mutant, preliminary HTS, modulators of trafficking downstream of Golgi apparatus project, 1536-format plate, OD 615 nm (AID 637). Particulars: yeast transport mutant growth, absorbance 615 nm, 18 h; stronger effect = higher value.
[9] abbreviates: H69AR cells + 2 uM doxorubicin, measured here: viability with 2 uM doxorubicin, stronger effect = lower value.
The mark [10] stands for this setting: H69AR cells, compound alone cytotoxicity.

Molecules are shown by their SMILES. The source made the active and inactive calls. Unless noted, no stated cut-off is given here; in the data, active means inhibition above about 30%; inactive means the rest.

As a reminder, the viability is a read-out of living cells in per cent, often relative to untreated cells. As usually defined, the inhibition is the change of the read-out against control, counted positive when it falls. `O=C1c2ccccc2CN1CCNS(=O)(=O)c1ccc(Cl)cc1`: the viability was 104% in test [1]; 104% (inactive) in test [3]; 98% (inactive) in test [4]; 88% (inactive) in test [5]; 84.8% in test [6] (setting [9]); 88% in test [6] (setting [10]). Also, in test [2], the Her2 level is 92.5% (inactive). In addition, the differential viability (reversal) in test [6] (H69AR cells + 2 uM doxorubicin) was 3.27% (inactive). Also, the inhibition in test [7] was -7.87% (inactive); in test [8], -0.63% (inactive).
On to `COC(=O)CCCCCNc1ccc(C(=O)OC)cc1N`, for which the viability in test [1] is 107%; in test [3] it was 107% (inactive); in test [4], 98.5% (inactive); in test [5], 91.5% (inactive); in test [6] (setting [9]) it was 85.4%; in test [6] (setting [10]) it was 91.5%. For the same compound, in test [2], the Her2 level was 86% (inactive). Further, in test [6] (H69AR cells + 2 uM doxorubicin), the differential viability (reversal) was 6.14% (inactive). Further, the inhibition in test [7] is -7.16% (inactive); in test [8], -6.5% (inactive).
On to `Cc1nnc2ccc(N3CCN(c4cccc(C(F)(F)F)c4)CC3)nn12`, for which the viability in test [1] was 97.5%; in test [3] it was 97.5% (inactive); in test [4] it was 75% (inactive); in test [5], 80.3% (inactive); in test [6] (setting [9]), 61.6%; in test [6] (setting [10]), 80.3%. The Her2 level in test [2] was 77.5% (inactive). Moreover, in test [6] (H69AR cells + 2 uM doxorubicin), the differential viability (reversal) is 18.7% (inactive). Further, the inhibition in test [7] is -0.53% (inactive); in test [8] it was -1.15% (inactive).
For the compound `CCOc1ccc(NCc2nnc(SCC(=O)Nc3cc(C)on3)n2-c2ccccc2OC)cc1`, the viability in test [1] is 106%; in test [3] it was 106% (inactive); in test [4] it was 41.7% (inactive); in test [5] it was 13.1% (active); in test [6] (setting [9]) it was 32.1%; in test [6] (setting [10]), 13.1%. Besides, in test [2], the Her2 level was 79% (inactive). The differential viability (reversal) in test [6] (H69AR cells + 2 uM doxorubicin) was -19% (inactive). The inhibition in test [7] was -4.8% (inactive); in test [8] it was 2.86% (inactive).
Take `Cc1cccc(-c2noc(CCC(=O)Nc3ccccc3)n2)c1`: the viability in test [1] is 106%; in test [3] it was 106% (inactive); in test [4], 79.4% (inactive); in test [5], 91.2% (inactive); in test [6] (setting [9]) it was 84.9%; in test [6] (setting [10]), 91.2%. Also, the Her2 level in test [2] is 93% (inactive). In addition, the differential viability (reversal) in test [6] (H69AR cells + 2 uM doxorubicin) is 6.29% (inactive). In addition, the inhibition in test [7] was -7.3% (inactive); in test [8] it was -11.2% (inactive).
Turning to `COc1ccc(N2CCN(C(=O)CSc3nnc4n3C(C)(C)Cc3ccccc3-4)CC2)cc1`, the viability in test [1] is 96%; in test [3], 96% (inactive); in test [4] it was 84.3% (inactive); in test [5], 88.7% (inactive); in test [6] (setting [9]) it was 93.1%; in test [6] (setting [10]) it was 88.7%. The Her2 level in test [2] was 100% (inactive). Further, the differential viability (reversal) in test [6] (H69AR cells + 2 uM doxorubicin) was -4.46% (inactive). For the same compound, the figures for the inhibition in test [7] and in test [8] were -5.79% (inactive) and -1.61% (inactive), respectively.
With `COc1ccc(CCNS(=O)(=O)c2ccc3oc(C(=O)O)c(C)c3c2)cc1OC`, the viability in test [1] was 109%; in test [3] it was 109% (inactive); in test [4] it was 112% (inactive); in test [5], 88.7% (inactive); in test [6] (setting [9]) it was 91.2%; in test [6] (setting [10]) it was 88.7%. Besides, the Her2 level in test [2] was 92% (inactive). The differential viability (reversal) in test [6] (H69AR cells + 2 uM doxorubicin) is -2.46% (inactive). The results for the inhibition in test [7] and in test [8] were 0.78% (inactive) and 1.15% (inactive), respectively.
As to `CC(=O)c1c(C)[nH]c(C(=O)N2CCN(C(=O)c3ccco3)CC2)c1C`, the viability in test [1] is 85%; in test [3], 85% (inactive); in test [4], 94.5% (inactive); in test [5], 99.1% (inactive); in test [6] (setting [9]), 98.7%; in test [6] (setting [10]) it was 99.1%. The Her2 level in test [2] was 102% (inactive). Further, in test [6] (H69AR cells + 2 uM doxorubicin), the differential viability (reversal) was 0.42% (inactive). In addition, the inhibition in test [7] is -2.3% (inactive); in test [8] it was -0.49% (inactive).
As for `O=S1(=O)CC(N2CCCCC2)C(N2CCCCC2)C1` (stereo not given), the viability in test [1] was 104%; in test [3], 104% (inactive); in test [4], 108% (inactive); in test [5], 95.3% (inactive); in test [6] (setting [9]) it was 78.3%; in test [6] (setting [10]), 95.3%. Besides, the Her2 level in test [2] is 91.5% (inactive). The differential viability (reversal) in test [6] (H69AR cells + 2 uM doxorubicin) was 16.9% (inactive). Moreover, the inhibition was -2.99% (inactive) in test [7] and 1.27% (inactive) in test [8].
Take `Cc1ccc(C)c(N(CC(=O)NCc2ccco2)C(=O)CCC(=O)Nc2ccccn2)c1`: the viability in test [1] is 93%; in test [3] it was 93% (inactive); in test [4] it was 81.8% (inactive); in test [5] it was 68.6% (inactive); in test [6] (setting [9]), 74%; in test [6] (setting [10]), 68.6%. In addition, the Her2 level in test [2] was 92% (inactive). For the same compound, in test [6] (H69AR cells + 2 uM doxorubicin), the differential viability (reversal) is -5.34% (inactive). Moreover, the inhibition in test [7] is -3.25% (inactive); in test [8], -1.43% (inactive).
With `COc1ccccc1OC(=O)c1ccc2nsnc2c1`, the viability is 110% in test [1]; 110% (inactive) in test [3]; 91.8% (inactive) in test [4]; 100% (inactive) in test [5]; 88.4% in test [6] (setting [9]); 100% in test [6] (setting [10]). For the same compound, the Her2 level in test [2] is 89% (inactive). Also, the differential viability (reversal) in test [6] (H69AR cells + 2 uM doxorubicin) was 11.6% (inactive). For the same compound, the inhibition is -8.16% (inactive) in test [7] and -6.55% (inactive) in test [8].
As to `CCOC(=O)CSc1nc2ccccc2n2cnnc12`, the viability in test [1] was 104%; in test [3], 104% (inactive); in test [4] it was 91.4% (inactive); in test [5], 83.9% (inactive); in test [6] (setting [9]), 81.1%; in test [6] (setting [10]), 83.9%. The Her2 level in test [2] is 76.5% (inactive). Also, the differential viability (reversal) in test [6] (H69AR cells + 2 uM doxorubicin) is 2.78% (inactive). Further, the inhibition in test [7] is -5.54% (inactive); in test [8], -2% (inactive).
With `CCOC(=O)c1oc2ccccc2c1NC(=O)COC`, the viability is 108% in test [1]; 108% (inactive) in test [3]; 99.5% (inactive) in test [4]; 102% (inactive) in test [5]; 93.2% in test [6] (setting [9]); 102% in test [6] (setting [10]). For the same compound, the Her2 level in test [2] was 91.5% (inactive). In addition, the differential viability (reversal) in test [6] (H69AR cells + 2 uM doxorubicin) is 9.07% (inactive). For the same compound, the values for the inhibition in test [7] and in test [8] were -4.73% (inactive) and -3.93% (inactive), respectively.
As for `Cc1ccc(OC(=O)CCC(=O)OCCCC(F)(F)C(F)(F)F)cc1`, the viability is 102% in test [1]; 102% (inactive) in test [3]; 91.2% (inactive) in test [4]; 94.3% (inactive) in test [5]; 90.5% in test [6] (setting [9]); 94.3% in test [6] (setting [10]). Also, in test [2], the Her2 level is 104% (inactive). For the same compound, in test [6] (H69AR cells + 2 uM doxorubicin), the differential viability (reversal) is 3.79% (inactive). Also, the inhibition was -1.76% (inactive) in test [7] and -1.64% (inactive) in test [8].
